# Most compounds without a hit are left out; they make up all but 2% or so of the library.
# CHRM5 agonist: agonists of human muscarinic M5 receptor (CHRM5); 360,000 compounds, 0.19% hits; P08912; activation, % at 3 µM; CHO-K1 hM5 cells, Fluo-8 calcium fluorescence; 0% DMSO wells, 100% maximal acetylcholine response;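 active = activation above the run's mean over test compounds plus 3 SD, cut at about 23% in these data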;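 note: signal is peak over basal fluorescence ratio across the kinetic read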
# M5 antag: CHRM5 antagonism in calcium assay | 360,000 compounds, 0.59% hits | CHO-hM5 cells, Fluo-8 calcium fluorescence, ACh EC80 | inhibition, % at 3 µM | P08912 | AID 624040;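 active = inhibition above a per-plate cutoff, the mean of that plate's test compounds plus 3 SD, cut at about 27% in these data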;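 note: 0% = acetylcholine EC80 with DMSO and 100% = DMSO without agonist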
# CHRM1 agonist: activates human CHRM1 receptor | P11229 | CHO-K1 hM1, Fluo-8 calcium fluorescence, agonist mode; 0% DMSO, 100% acetylcholine EC100 | activation, % at 3 µM | 360,000 compounds, 0.33% hits;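 active = activation above the run's mean compound activation plus 3 SD, cut at about 16% in these data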;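 note: peak over basal fluorescence ratio within a 140 s kinetic read after compound addition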
# Target sequence (P11229 whole entry, looked up): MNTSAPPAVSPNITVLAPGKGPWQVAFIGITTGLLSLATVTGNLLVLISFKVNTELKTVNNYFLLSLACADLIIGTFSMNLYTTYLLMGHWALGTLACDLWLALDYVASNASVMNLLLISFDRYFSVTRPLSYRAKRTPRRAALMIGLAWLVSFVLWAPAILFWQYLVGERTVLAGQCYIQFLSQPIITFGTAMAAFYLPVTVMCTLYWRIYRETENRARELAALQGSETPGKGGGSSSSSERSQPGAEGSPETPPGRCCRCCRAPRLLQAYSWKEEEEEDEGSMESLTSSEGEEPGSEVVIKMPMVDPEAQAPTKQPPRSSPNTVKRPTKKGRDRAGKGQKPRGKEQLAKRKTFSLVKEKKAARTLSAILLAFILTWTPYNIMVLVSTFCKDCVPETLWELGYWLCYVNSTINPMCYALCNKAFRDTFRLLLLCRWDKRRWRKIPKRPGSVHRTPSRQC
# M1 antag: human CHRM1 antagonism; CHO-K1 hM1, Fluo-8 calcium fluorescence, ACh EC80 antagonist; inhibition, % at 3 µM; 360,000 compounds, 1.3% hits;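 active = percent inhibition above its own plate's cutoff, namely the mean of that plate's compound wells plus 3 SD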;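 note: peak over basal fluorescence ratio during 140 s after agonist addition; 0% = ACh EC80 plus DMSO and 100% = DMSO alone without agonist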
# M1 PAM: potentiates human M1 receptor response to acetylcholine; P11229; 360,000 compounds, 0.088% hits; CHO-K1 hM1, Fluo-8 calcium fluorescence, ACh EC20; 0% = ACh EC20, 100% = maximal ACh; activation, % at 3 µM; AID 588819; in the data active = activation above about 19%, passing the limit was not always enough
# CHRM5 PAM: CHRM5 positive allosteric modulation; P08912; activation, % at 3 µM; 360,000 compounds, 0.3% hits; AID 624038; CHO-K1 hM5, Fluo-8 calcium, ACh EC20 PAM; 0% = ACh EC20, 100% = ACh EC100;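 active = activation above the run cutoff, the mean activation of all test compounds plus 3 SD, cut at about 18% in these data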
#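 Test system: CHO-K1 hM5 cells / Doses: single-point, 3 µM nominal / Times: Post-acetylcholine fluorescence recording 140 s / Technique: Fluo-8 calcium fluorescence / Measure: Max/basal fluorescence ratio as % of EC20–EC100 ACh window / Benchmarks: low control EC20 acetylcholine (0%), high control EC100 acetylcholine (100%) / Replicates: one well per compound, no replicates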
# * = called active by the depositor; x = no result shown.
SMILES,CHRM5 agonist,M5 antag,CHRM1 agonist,M1 antag,M1 PAM,CHRM5 PAM
C[C@H]1CN([C@@H](C)CO)C(=O)c2cc(Br)cnc2O[C@@H]1CN(C)C(=O)Nc1ccc(C(F)(F)F)cc1,-1.2,0.2,-2.0,-0.8,5.8,-5.7
C(=NNc1nnn(Cc2ccccc2)n1)c1ccccc1,0.6,2.5,-3.3,-5.4,5.0,-0.3
CCN1/C(=C/c2ccc3cc(C)cc(C)c3[n+]2CC)Sc2cc(C)ccc21,5.0,31.1*,17.9*,54.8*,-13.2,-23.4
O[C@@H]1C[C@H](c2ccc(Cl)cc2)N(Cc2cccs2)C[C@H]1n1cc(-c2ccc(F)cc2)nn1,0.0,-10.9,4.2,-4.3,-3.5,8.4
COc1ccc(CN(C)Cc2c(O)ccc3cc(Br)ccc23)cc1OC,0.6,-10.0,1.1,4.0,17.3,23.4*
Cc1nc2sc(C(c3ccc(Cl)cc3)N3CC(C)OC(C)C3)c(O)n2n1 (centres undefined),-1.9,7.2,11.4,-20.4,22.9*,-4.4
O=S(=O)(c1ccccc1)N1CCN(C2CCN(Cc3ccccc3)CC2)CC1,-10.6,15.5,-9.2,24.8,-23.5,-28.2
COc1cc(/C=C2/SC(=S)NC2=O)ccc1OS(=O)(=O)c1ccc(C)cc1,4.8,36.2*,-0.1,11.5,-9.8,-17.3
COCC(=O)N(C)CC1CCCN(CCc2ccccc2OC)C1 (centres undefined),-7.1,4.7,-9.0,-12.4,9.5,4.3
CC(C)[C@@H](NC(=O)OC(C)(C)C)c1cc(C(=O)c2c(-c3ccccc3)[nH]c3ccccc23)c(N)s1,1.8,4.1,x,x,x,2.5
COc1cccc(CN2CCCN(S(=O)(=O)c3ccc(Br)cc3)CC2)c1,-12.3,16.3,-2.1,37.3*,-21.1,-29.3
CN(CCOc1ccc(Cl)cc1)C(=O)c1cccc(S(=O)(=O)N2CCN(Cc3ccccc3)CC2)c1,7.1,15.6,-0.3,39.7*,-14.5,-23.1
N#Cc1ccc[n+](CC(=O)c2ccc(Cl)cc2)c1,4.5,-10.1,-6.0,-21.8,15.7,22.8*
O=C(Nc1ccc(C(=O)NCCCN2CCN(c3ccc(F)cc3)CC2)cc1)C1=CSCCO1,17.2,13.4,17.0*,-5.7,-0.6,-1.9
COc1ccc(C(=O)NNC(=S)NC(=O)c2ccc(F)cc2)cc1Br,67.6*,1.7,88.1*,34.9*,-26.6,-27.9
Cc1cc([N+](=O)[O-])ccc1NCc1ccccc1,-6.5,11.9,-11.6,7.3,-10.6,-20.6
COc1ccc(C(=O)OCC[N+]2(C)CCCCC2)cc1,-7.2,-2.0,-4.5,-7.1,6.1,5.1
O=C(Nc1ccc(N2CCCC2)cc1)c1ccc(Br)cc1,-1.3,0.5,-9.1,7.1,-16.4,3.3
CC(C)Cn1c(-c2ccccc2F)n[nH]c1=S,-3.7,46.3*,-3.2,-10.1,7.4,2.5
CCN1CCN(c2ncnc3c2cnn3-c2ccccc2)CC1,-0.8,0.5,-8.3,-3.8,9.8,4.3
CC1CCCN(CC(=O)Nc2cc(S(=O)(=O)N3CCOCC3)ccc2N2CCCC2)C1 (centres undefined),-8.8,1.0,-8.1,38.0*,-20.7,-17.0
CN1C/C(=C\c2ccc(N3CCOCC3)cc2)C(=O)/C(=C/c2ccc(N3CCOCC3)cc2)C1,7.2,4.4,1.1,22.4,-9.9,-5.6
CC(C)N1C(=O)NC2NC(=O)N(C(C)C)C21 (centres undefined),0.2,2.2,-3.0,4.5,-3.7,-3.0
CCN(CC)CCCOC(=O)C1(c2ccccc2)CCCC1,-11.5,99.5*,-5.3,99.1*,-19.1,-16.2
COc1ccccc1NS(=O)(=O)c1ccc(C)c(C(=O)N2CCCC2)c1,2.2,2.2,1.7,-17.6,26.0*,2.9
SMILES,CHRM5 agonist,M5 antag,CHRM1 agonist,M1 antag,M1 PAM,CHRM5 PAM
CCN(C(=O)CCc1ccccc1)C1CCCCC1,-1.1,2.5,-6.5,-6.4,6.2,-0.5
C1=CN2CCC1C(c1ccccc1)C2 (centres undefined),3.4,73.9*,49.5*,73.1*,-13.6,-14.7
Cc1cccn2c(CNCC3OCCc4ccccc43)c(C(=O)N3CCCCC3)nc12 (centres undefined),3.8,6.7,-4.8,11.1,-11.0,-8.9
Cc1noc(C)c1C(=O)OCC(=O)NC1CC1,1.1,2.5,0.2,13.6*,-5.8,3.3
COc1ccc(CCN(C)Cc2c(O)ccc3cc(Br)ccc23)cc1OC,-0.6,5.5,-5.2,-11.8,10.1,-1.6
COc1ccccc1CCN1CCCC(CN(C)C(=O)c2ccoc2)C1 (centres undefined),-10.5,-12.3,-5.4,43.7*,-19.8,5.4
CC[N+]1(C)CCC(=C2c3ccccc3CC(=O)c3sccc32)CC1 (centres undefined),-7.4,98.8*,-6.0,98.3*,-26.1,-17.4
Cc1cccc(C)c1NC(=O)C1(C)CSCC(=O)N1C1CCN(Cc2ccccc2)CC1 (centres undefined),1.6,-11.0,x,x,x,8.5
CCCN(C(=O)c1cccc(S(=O)(=O)N2CCN(Cc3ccccc3)CC2)c1)C1CCS(=O)(=O)C1 (centres undefined),-2.9,2.1,-2.0,-9.3,12.0,1.1
CC(=O)N(C(C)=O)c1ccc(Oc2ccc(Oc3ccc(N(C(C)=O)C(C)=O)cc3)cc2)cc1,6.8,9.3,2.3,14.8,-16.4,-16.8
NS(=O)(=O)c1ccc(CCNS(=O)(=O)c2ccc(Cl)cc2)cc1,-3.6,9.8,-2.6,100.8*,-10.4,-4.2
COc1ccc(NC(=O)Nc2cccc3c2O[C@H](CN(C)C(=O)Nc2ccc4c(c2)OCO4)[C@@H](C)CN([C@H](C)CO)C3=O)cc1,2.7,23.5,-4.1,33.3*,-23.4,-27.9
Cc1ccc(C(=O)NNC(=S)NC(=O)c2ccco2)cc1,18.8,13.7,30.0*,0.1,-4.4,-11.6
Cc1cc(NC(=O)CSc2nnc3ccc(-c4ccccc4)nn23)no1,1.1,-4.6,5.7,-18.3,13.0,0.9
Cc1c(NC(=S)NC(=O)c2ccccc2Cl)c(=O)n(-c2ccccc2)n1C,0.7,1.7,-4.8,-2.9,28.8*,-5.1
COc1ccc([C@H]2CN(c3ccc(OC)cc3)C(=O)[C@@H]2CC(=O)Nc2ccc(Br)cc2)cc1,-0.3,3.0,-2.1,-9.4,5.4,-6.0
Cc1nc(-c2ccc(Cl)cc2)sc1C1(C)CC(c2ccc(OC(F)(F)F)cc2)=NO1 (centres undefined),2.9,8.0,-2.5,-0.7,-0.1,2.9
CN1CCC(NCCC(c2ccc(F)cc2)c2ccc(Cl)cc2)CC1 (centres undefined),-0.1,15.5,-3.9,1.7,1.6,1.6
CCN(CC)C(=O)c1cccc(-c2csc(C(C)(NC(C)=O)c3ccc(OC)cc3)n2)c1 (centres undefined),1.3,0.5,-1.5,-11.2,3.3,0.8
COc1ccc(C(=O)c2sc3nc(-c4ccccc4)ccc3c2N)cc1,15.4,34.0*,3.0,19.8,-16.7,-17.4
CC(C)(C)CC(=O)Nc1ccc(S(=O)(=O)N2CCCC2)cc1,0.2,-0.6,-1.5,-5.2,5.4,-1.6
CC1(C2CC2)NC(=O)N(CC(=O)Nc2ccc(OC(F)F)cc2)C1=O (centres undefined),-0.2,-2.4,-0.7,-7.5,0.4,0.2
